# Results: ChEMBL document CHEMBL4819015, “Design, synthesis, and biological evaluation of hederagenin derivatives with improved aqueous solubility and tumor resistance reversal activity” (Eur J Med Chem, 2021)
# Legend:
# [1] = Cytotoxicity against human KBV cells assessed as cell survival at 10 uM measured after 72 hrs by MTT assay; format: functional; conditions: read-out: Activity
# Procedure, shortened: (§1)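 KBV or MCF-7T cells were grown in DMEM with 10% heat-inactivated FCS, penicillin/streptomycin, 37 °C and 5% CO2, with periodic 10 nM paclitaxel to keep resistance; cells were used in exponential phase. Cells were exposed to test articles for 72 h, given MTT for about 2 h, the medium was removed and DMSO added. A570 gave the survival rate.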
# [2] = Aqueous solubility of compound in deionized water at 37 degC measured by UV-vis spectrophotometry
# [3] = biological target: T1, ATP-dependent translocase ABCB1 (Homo sapiens, UniProt P08183); experiment: Reversal of P-glycoprotein mediated multidrug resistance in human KBV cells assessed as potentiation of paclitaxel-induced cytotoxicity by measuring cell survival rate at 10 uM measured after 72 hrs by MTT assay; format: cell-based; procedure, shortened: as §1
# [4] = biological target: T1, ATP-dependent translocase ABCB1; experiment: Reversal of P-glycoprotein mediated multidrug resistance in human KBV cells assessed as paclitaxel-mediated apoptosis by measuring accumulation of cells in Sub-G1 phase in at 10 uM measured by flowcytometry method (Rvb (paclitaxel)= 2.1%); format: cell-based
# [5] = Stability of compound in presence of Porcine liver esterase assessed as residual activity at pH 7.4 measured after 4 hrs; format: ADME; conditions: pig, read-out: Stabilty
# Procedure, shortened: (§2)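 Compound in PBS pH 7.4 with porcine liver esterase, shaken at 37 °C. Aliquots were taken at set times, diluted 10-fold and centrifuged at 14,000 rpm for 5 min. Supernatants were run on C18 HPLC with isocratic 95% methanol/water (0.1% TFA) at 1 mL/min, UV 306 nm. Percent remaining is relative to the 0 h sample.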
# [6] = Stability of compound in presence of Porcine liver esterase assessed as residual activity at pH 7.4 measured after 12 hrs; format: ADME; conditions: pig, read-out: Stabilty; procedure, shortened: as §2
# [7] = Induction of apoptosis in human KBV cells assessed as accumulation of cells in Sub-G1 phase at 10 uM measured by flowcytometry method (reference value: 1.9%); format: functional
# [8] = Stability of compound in presence of Porcine liver esterase assessed as residual activity at pH 7.4 measured after 24 hrs; format: ADME; conditions: pig, read-out: Stabilty; procedure, shortened: as §2
# [9] = biological target: T1, ATP-dependent translocase ABCB1; experiment: Inhibition of P-glycoprotein mediated Flutax1 efflux in human KBV cells assessed as Flutax1 accumulation at 10 uM measured after 2 hrs by flowcytometry; format: cell-based; conditions: mcf-t, in the assay text read “human MCF-7T cells” for “human KBV cells”
# [10] = biological target: T1, ATP-dependent translocase ABCB1; experiment: Inhibition of P-glycoprotein mediated Rhodamine-123 efflux in human MCF-7T cells assessed as Rhodamine-123 accumulation measured after 2 hrs by flowcytometry; format: cell-based; conditions: dose 5-10 µM
# Procedure, shortened: (§3)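 KBV or MCF-7T cells were pretreated with or without compound for 2 h, then loaded with rhodamine 123 for 30 min. Cells were harvested and washed three times in PBS. Flow cytometry of 10,000 cells gave mean fluorescence intensity; mean ± SD, n = 3.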
# [11] = biological target: T1, ATP-dependent translocase ABCB1; experiment: Reversal of P-glycoprotein mediated multidrug resistance in human KBV cells assessed as paclitaxel-mediated apoptosis by measuring accumulation of cells in Sub-G1 phase in at 5 uM measured by flowcytometry method (Rvb (paclitaxel)= 2.1%); format: cell-based
# [12] = biological target: T1, ATP-dependent translocase ABCB1; experiment: Inhibition of P-glycoprotein mediated Flutax1 efflux in human KBV cells assessed as Flutax1 accumulation at 5 uM […] by flowcytometry; format: cell-based
# [13] = biological target: T1, ATP-dependent translocase ABCB1; experiment: Inhibition of P-glycoprotein mediated Rhodamine-123 efflux in human KBV cells assessed as Rhodamine-123 accumulation measured after 2 hrs by flowcytometry; format: cell-based; conditions: dose 5-10 µM; procedure, shortened: as §3
# [14] = Cytotoxicity against human KBV cells assessed as cell survival measured after 72 hrs by MTT assay; format: functional, cell-based; procedure, shortened: as §1
# [15] = Antiproliferative activity against human KBV cells in presence of 100 nM Paclitaxel; format: functional, cell-based; procedure, shortened: as §1
# [16] = Antitumour activity against human KBV cells xenografted in nude mouse assessed as paclitaxel-mediated tumour growth inhibition at 10 mg/kg; format: functional; conditions: read-out: TGI
# [17] = Cytotoxicity against human MCF-T cells assessed as cell survival measured after 72 hrs by MTT assay; format: functional, cell-based; procedure, shortened: as §1
# T1 sequence (P08183 whole entry): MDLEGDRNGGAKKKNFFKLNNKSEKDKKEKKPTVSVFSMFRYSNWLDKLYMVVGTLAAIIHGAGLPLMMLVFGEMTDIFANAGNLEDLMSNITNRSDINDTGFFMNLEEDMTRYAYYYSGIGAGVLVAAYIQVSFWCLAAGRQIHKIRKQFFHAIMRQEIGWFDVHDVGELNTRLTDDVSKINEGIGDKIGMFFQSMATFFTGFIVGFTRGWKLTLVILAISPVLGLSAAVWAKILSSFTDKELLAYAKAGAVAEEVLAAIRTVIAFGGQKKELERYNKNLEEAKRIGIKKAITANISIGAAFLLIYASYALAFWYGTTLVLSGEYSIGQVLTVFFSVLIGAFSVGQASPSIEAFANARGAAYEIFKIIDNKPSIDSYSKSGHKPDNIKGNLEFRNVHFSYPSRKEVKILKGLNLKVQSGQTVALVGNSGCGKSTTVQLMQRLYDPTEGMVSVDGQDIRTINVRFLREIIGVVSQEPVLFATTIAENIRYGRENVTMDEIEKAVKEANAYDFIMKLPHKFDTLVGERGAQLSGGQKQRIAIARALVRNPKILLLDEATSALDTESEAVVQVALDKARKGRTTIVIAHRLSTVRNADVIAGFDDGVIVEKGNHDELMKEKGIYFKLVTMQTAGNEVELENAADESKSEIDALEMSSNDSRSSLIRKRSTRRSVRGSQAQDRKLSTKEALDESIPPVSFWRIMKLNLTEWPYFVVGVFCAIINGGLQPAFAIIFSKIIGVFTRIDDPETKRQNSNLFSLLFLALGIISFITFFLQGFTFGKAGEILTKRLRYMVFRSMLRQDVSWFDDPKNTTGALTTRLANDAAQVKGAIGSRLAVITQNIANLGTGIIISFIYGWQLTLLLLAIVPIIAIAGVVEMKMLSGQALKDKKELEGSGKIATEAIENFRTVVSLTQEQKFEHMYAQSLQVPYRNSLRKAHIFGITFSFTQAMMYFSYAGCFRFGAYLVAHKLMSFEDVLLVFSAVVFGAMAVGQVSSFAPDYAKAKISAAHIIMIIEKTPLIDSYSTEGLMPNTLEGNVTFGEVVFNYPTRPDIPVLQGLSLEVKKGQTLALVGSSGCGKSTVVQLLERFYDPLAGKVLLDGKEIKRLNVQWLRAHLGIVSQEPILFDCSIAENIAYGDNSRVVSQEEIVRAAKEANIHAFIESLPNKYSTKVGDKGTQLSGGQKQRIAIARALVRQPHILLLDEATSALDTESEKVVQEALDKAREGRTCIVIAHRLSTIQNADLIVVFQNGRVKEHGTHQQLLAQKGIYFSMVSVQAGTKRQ
SMILES,viability at 10 µM [1] [%],cell survival rate [3] [%],other results
CC1(C)CC[C@]2(C(=O)OCc3ccccc3)CC[C@]3(C)C(=CC[C@@H]4[C@@]5(C)Cc6nccnc6[C@@](C)(COC(=O)CCC(=O)OCCOCCOCCOCCOCCOCCOCCOCCOCCO)[C@@H]5CC[C@]43C)[C@@H]2C1,70.6,15.38,"solubility ([2]; pH 7.4, read-out: solubility): 546 µg/mL"
CN1CCN(C(=O)[C@]23CCC(C)(C)C[C@H]2C2=CC[C@@H]4[C@@]5(C)Cc6nccnc6[C@@](C)(CO)[C@@H]5CC[C@@]4(C)[C@]2(C)CC3)CC1,124,23.51,–
CCN1CCN(C(=O)[C@]23CCC(C)(C)C[C@H]2C2=CC[C@@H]4[C@@]5(C)Cc6nccnc6[C@@](C)(CO)[C@@H]5CC[C@@]4(C)[C@]2(C)CC3)CC1,120,16.67,–
CC1(C)CC[C@]2(C(=O)O)CC[C@]3(C)C(=CC[C@@H]4[C@@]5(C)Cc6cn[nH]c6[C@@](C)(CO)[C@@H]5CC[C@]43C)[C@@H]2C1,109,99.31,–
CC1(C)CC[C@]2(C(=O)OCc3ccccc3)CC[C@]3(C)C(=CC[C@@H]4[C@@]5(C)Cc6nccnc6[C@@](C)(COC(=O)CCC(=O)OCCOCCOCCOCCO)[C@@H]5CC[C@]43C)[C@@H]2C1,90.3,11.97,"Activity [4]: 48.9%; remaining at 4 h [5]: 98.3%; remaining at 12 h [6]: 81.8%; solubility ([2]; pH 7.4, read-out: solubility): 21.6 µg/mL; Activity [7]: 2.4%; remaining at 24 h [8]: 78.9%; Activity [9]: Active; Activity [10]: Dose-Dependent Effect; Activity [11]: 20.7%; Activity [12]: Active; Activity [13]: Dose-Dependent Effect"
CC1(C)CC[C@]2(C(=O)N3CCOCC3)CC[C@]3(C)C(=CC[C@@H]4[C@@]5(C)Cc6nccnc6[C@@](C)(CO)[C@@H]5CC[C@]43C)[C@@H]2C1,110,16.37,–
CC1(C)CC[C@]2(C(=O)OCc3ccccc3)CC[C@]3(C)C(=CC[C@@H]4[C@@]5(C)Cc6cn[nH]c6[C@@](C)(CO)[C@@H]5CC[C@]43C)[C@@H]2C1,83.1,21.95,–
Cc1nc2c(s1)C[C@@]1(C)[C@@H](CC[C@]3(C)[C@@H]1CC=C1[C@@H]4CC(C)(C)CC[C@]4(C(=O)O)CC[C@]13C)[C@]2(C)CO,96,61.78,–
COc1ccc(CCN(C)CCCC(C#N)(c2ccc(OC)c(OC)c2)C(C)C)cc1OC (centres undefined),–,–,Activity [7]: 2.4%; Activity [11]: 40.6%
CC1(C)CC[C@]2(C(=O)OCC(=O)OCCOCCOCCOCCOCCOCCOCCOCCOCCOCCOCCOCCOCCO)CC[C@]3(C)C(=CC[C@@H]4[C@@]5(C)Cc6nccnc6[C@@](C)(CO)[C@@H]5CC[C@]43C)[C@@H]2C1,73.3,39.13,–
CC(=O)O[C@H]1C(=O)[C@@]2(C)[C@H]([C@H](OC(=O)c3ccccc3)[C@]3(O)C[C@H](OC(=O)[C@H](O)[C@@H](NC(=O)c4ccccc4)c4ccccc4)C(C)=C1C3(C)C)[C@]1(OC(C)=O)CO[C@@H]1C[C@@H]2O [PACLITAXEL],–,103.48,Activity [7]: 2.1%; IC50 [14]: 778 nM
Cc1nc2c(s1)C[C@@]1(C)[C@@H](CC[C@]3(C)[C@@H]1CC=C1[C@@H]4CC(C)(C)CC[C@]4(C(=O)OCc4ccccc4)CC[C@]13C)[C@]2(C)CO,98.6,27.85,–
CC1(C)CC[C@]2(C(=O)N3CCCCC3)CC[C@]3(C)C(=CC[C@@H]4[C@@]5(C)Cc6nccnc6[C@@](C)(CO)[C@@H]5CC[C@]43C)[C@@H]2C1,59.4,25.27,–
CC1(C)CC[C@]2(C(=O)OCC(=O)OCCOCCOCCOCCO)CC[C@]3(C)C(=CC[C@@H]4[C@@]5(C)Cc6nccnc6[C@@](C)(CO)[C@@H]5CC[C@]43C)[C@@H]2C1,75.4,25.88,–
CN(C)CCCOC(=O)[C@]12CCC(C)(C)C[C@H]1C1=CC[C@@H]3[C@@]4(C)Cc5nccnc5[C@@](C)(CO)[C@@H]4CC[C@@]3(C)[C@]1(C)CC2,67.5,12.65,–
CC1(C)CC[C@]2(C(=O)OCc3ccccc3)CC[C@]3(C)C(C(=O)C[C@@H]4[C@@]5(C)Cc6nccnc6[C@@](C)(CO)[C@@H]5CC[C@]43C)[C@@H]2C1 (some centres undefined),129,20.77,–
CC1(C)CC[C@]2(C(=O)OCc3ccccc3)CC[C@]3(C)C(=CC[C@@H]4[C@@]5(C)Cc6nccnc6[C@@](C)(CO)[C@@H]5CC[C@]43C)[C@@H]2C1,–,18.17,"Activity [4]: 25.4%; solubility ([2]; pH 7.4, read-out: solubility): 1.2 µg/mL; Activity [7]: 2.3%; IC50 [15]: 2.39 nM; inhibition in vivo at 10 mg/kg [16]: 41.9%; Activity [11]: 15.6%"
CC1(C)CC[C@]2(C(=O)OCC(=O)OCCOCCOCCO)CC[C@]3(C)C(=CC[C@@H]4[C@@]5(C)Cc6nccnc6[C@@](C)(CO)[C@@H]5CC[C@]43C)[C@@H]2C1,80.5,28.76,–
CC[C@]1(O)C[C@H]2CN(CCc3c([nH]c4ccccc34)[C@@](C(=O)OC)(c3cc4c(cc3OC)N(C=O)[C@H]3[C@@](O)(C(=O)OC)[C@H](OC(C)=O)[C@]5(CC)C=CCN6CC[C@]43[C@@H]65)C2)C1 [VINCRISTINE],–,–,IC50 [17]: 9.45 nM
CC1(C)CC[C@]2(C(=O)OCc3ccccc3)CC[C@]3(C)C(=CC[C@@H]4[C@@]5(C)Cc6nccnc6[C@@](C)(COC(=O)CCC(=O)OCCOCCO)[C@@H]5CC[C@]43C)[C@@H]2C1,72.7,79.47,solubility ([2]; pH 7.4): Soluble
CC1(C)CC[C@]2(C(=O)OCC(=O)OCCOCCO)CC[C@]3(C)C(=CC[C@@H]4[C@@]5(C)Cc6nccnc6[C@@](C)(CO)[C@@H]5CC[C@]43C)[C@@H]2C1,81.7,26.15,–
CC1(C)CC[C@]2(C(=O)OCc3ccccc3)CC[C@]3(C)C(=CC[C@@H]4[C@@]5(C)Cc6nccnc6[C@@](C)(COC(=O)CCC(=O)OCCOCCOCCOCCOCCOCCOCCOCCOCCOCCOCCOCCOCCO)[C@@H]5CC[C@]43C)[C@@H]2C1.CO,69.7,15.93,"solubility ([2]; pH 7.4, read-out: solubility): 789 µg/mL"
CC1(C)CC[C@]2(C(=O)OCc3ccccc3)CC[C@]3(C)C(=CC[C@@H]4[C@@]5(C)Cc6nccnc6[C@@](C)(COC(=O)CCC(=O)OCCOCCOCCO)[C@@H]5CC[C@]43C)[C@@H]2C1,82.5,43.54,solubility ([2]; pH 7.4): Soluble
CC1(C)CC[C@]2(C(=O)OCC(=O)OCCOCCOCCOCCOCCOCCOCCOCCOCCO)CC[C@]3(C)C(=CC[C@@H]4[C@@]5(C)Cc6nccnc6[C@@](C)(CO)[C@@H]5CC[C@]43C)[C@@H]2C1,76,25.16,–
CC1(C)CC[C@]2(C(=O)O)CC[C@]3(C)C(=CC[C@@H]4[C@@]5(C)CC[C@H](O)[C@@](C)(CO)[C@@H]5CC[C@]43C)[C@@H]2C1 [HEDERAGENIN],–,107.17,–
